Assay results: PMC9839614 (Cancer cell, 2022)

What was measured:
[1] = first-in-human study, advanced solid tumors; cited from earlier work
[2] = system: RNA splicing in MOLM-13 cells; test: RNA-seq alternative splicing analysis; format: cell-based, human; settings: 48 hours, SM09419 100 nM, venetoclax 10 nM
Outline: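 Total RNA was extracted from MOLM-13 cells with an RNeasy column kit for RNA-seq. Before downstream analysis, FASTQ reads were trimmed of sequencing adapters and of low-quality reads (Q<15).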

[3] = system: venetoclax-resistant MOLM-13 cell lines; test: Drug treatment IC50 measurement; format: cell-based, human
Outline: (§1)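 MOLM-13 cells (parental or venetoclax-resistant) were plated and exposed to the test compound across a range of concentrations, with at least three technical replicates per concentration per cell line. Viability was read by CellTiter-Glo luminescence. IC50 was calculated from technical triplicates within each experiment, over n=3 experiments, and reported as mean with SEM.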

MOLM-13 parental cells = test: Drug treatment IC50 measurement; format: cell-based; settings: Homo sapiens, MOLM-13, read-out: IC50 (cell viability)
Outline: as §1

IC50 ([3]; Homo sapiens, MOLM-13, 504 h, read-out: IC50 (cell viability))	SMILES	Grade 3 anemia rate [1]	Effect on RNA splicing [2]	IC50 of resistant cell lines relative to parental cells ([3]; venetoclax-resistant vs parental MOLM-13)	IC50 (MOLM-13 parental cells)
–	CN1CCN(c2cc(C(=O)Nc3cc4cc(-c5cnn(C)c5)ccc4cn3)ccn2)CC1 [Cirtuvivint]	< 15%	–	–	–
> 99 nM	CC1(C)CCC(CN2CCN(c3ccc(C(=O)NS(=O)(=O)c4ccc(NCC5CCOCC5)c([N+](=O)[O-])c4)c(Oc4cnc5[nH]ccc5c4)c3)CC2)=C(c2ccc(Cl)cc2)C1 [venetoclax]	–	no significant effects on RNA splicing	approximately six times greater	~15 nM
